NPR2 activator: GC-B (human) receptor activation; HEK293-GC-B cells, CNP EC30, cGMP TR-FRET; 0% at EC30 CNP, 100% saturating CNP; activation, % at 10 µM; 370,000 compounds, 0.11% hits;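 active = activation at 10 µM reaching about 35% in either raw or pattern-adjusted values, limit read from the data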
Vif imaging: HIV Vif inhibition | HEK293T cells, Vif self-association by quenched fluorescence, imaging, 24 h | inhibition, % at 7.49 µM | 340,000 compounds, 0.35% hits | AID 602346; in the data active = inhibition above about 50%, passing the limit was not always enough
Glyco luc inh: blocks N-linked glycosylation in D54 reporter cells; D54 ERlucT glycosylation luciferase reporter, 24 h; percent of 100 nM tunicamycin response; reporter increase, % at 12.5 µM; 360,000 compounds, 0.23% hits; AID 588692;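 active = mean luciferase reporter signal, scaled so untreated is 0 and the glycosylation-blocking control 100, at or above a set limit in every replicate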;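 note: luciferase carries N-glycosylation sites so blocking glycosylation raises the light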
XiGFP reactiv: X-chromosome reactivation activator | 360,000 compounds, 0.055% hits | activation, % at 7.58 µM | XiGFP mouse fibroblasts, % GFP-positive cells imaging, 3 d; cells co-treated with 5-aza-dC sensitizer; scaled so ellipticine positive control = 100%;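 active = mean normalized replicate activation at least 10% and every replicate at or above 10%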
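System: 68-5-11 XiGFP fibroblast line | Buffer or medium: DMEM containing 5-aza-dC | Compound: Single point | Times: Compounds 3 days, fix/stain 15 min at room temperature | Benchmarks: Positive control ellipticine, 6 µM final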
CaV13 FRET inh: Disruptors of the CACNA1D IQ motif to Ca2+-dependent inactivation inhibitor domain association, primary screening, Förster resonance energy transfer in intact living … | inhibition, % at 12.3 µM | HEK cells, CFP/YFP FRET ICDI-IQ, plate reader, 10 min; percent FRET-ratio fall versus neutral wells | AID 743397 | 340,000 compounds, 0.098% hits;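 active = mean replicate inhibition of at least 30% and at least 1% of replicates passing that level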
NPR1 activator: GC-A (human) enzyme activation; P16066; HEK293 GC-A cells, cGMP TR-FRET, EC30 ANP; 0% at EC30 ANP, 100% saturating ANP; activation, % at 10 µM; 370,000 compounds, 0.14% hits; AID 1671463; in the data active = activation above about 40%
Hits are given with their value; n = inactive; x = no result shown; + = active, no number. This is a sample that favours compounds with a hit; in the whole collection about 0.7% have one here.

SMILES	NPR2 activator	Vif imaging	Glyco luc inh	XiGFP reactiv	CaV13 FRET inh	NPR1 activator
O=C(Nc1cccc(-c2cnc3ccccc3n2)c1)c1ccco1	n	n	n	x	x	n
CCOC(=O)C1=C(C)Nc2ncnn2C1/C=C/c1ccccc1 (stereo not drawn)	n	n	n	x	n	n
O=C(NCc1ccccc1C(F)(F)F)c1cccc2c1C(=O)c1ccc(N3CCC(N4CCCCC4)CC3)cc1S2(=O)=O	n	75	n	n	n	n
CC(=O)N(C)C[C@@H]1Oc2ccc(NC(=O)NC(C)C)cc2C(=O)N(C)C[C@@H]1C	x	x	x	n	x	x
CC(C)C(=O)Nc1sc2c(c1C(N)=O)CCN(Cc1ccccc1)C2	n	n	n	n	+	n
CCn1c(SCC(=O)Nc2nccs2)nnc1-c1ccc(C)cc1	n	n	n	x	n	n
Cc1ccc(S(=O)(=O)c2nnn3c2nc(N2CCOCC2)c2ccccc23)cc1	37.7	n	n	n	n	n
CC(C)NC(=O)N(C)C[C@H]1Oc2ccc(N(C)C)cc2C(=O)N(C)C[C@H]1C	x	x	x	n	x	x
Cc1ccc2nc3c(cc(C(=O)NCc4ccccc4)c(=N)n3CCCn3ccnc3)c(=O)n2c1	n	n	n	n	+	n
CSc1ccc(Cn2c(C)c(C(=O)NCCC#N)sc2=O)cc1	n	n	n	n	34	n
Cc1noc(C)c1S(=O)(=O)Nc1ccc2c(c1)C(=O)N([C@@H](C)CO)C[C@@H](C)[C@@H](CN(C)C(=O)Nc1ccc3c(c1)OCO3)O2	x	x	x	n	x	x
COc1ccc(Nc2cc(C)nc3ccccc23)cc1	n	n	n	x	n	n
CCN1C(=O)c2cccc3c(S(=O)(=O)Nc4ccncc4)ccc1c23	x	n	n	x	x	x
COc1ccc(/C(C)=N/NC(=O)c2ccccc2OCc2ccccc2)c(OC)c1	n	n	32.1	n	n	n
COc1ccc2c3c([nH]c2c1)[C@@H](CO)N(C(=O)Nc1ccc(F)cc1)CC31CCN(S(=O)(=O)c2cccs2)CC1	x	x	x	n	x	x
COc1ccc2nc(C)cc(Nc3ccc(N4CCOCC4)cc3)c2c1	n	n	49.3	x	x	n
N#C/C(=C/c1ccc(N2CCCCC2)o1)C(=O)Nc1ccc(Cl)cc1	n	x	n	x	n	n
N#C/C(=C\c1ccc(-c2ccc(F)cc2)o1)C(=O)Nc1nc(-c2cccs2)cs1	n	n	n	n	n	n
CCCNc1nc2c(c(=O)n(C)c(=O)n2C)n1Cc1ccc(F)cc1	41	n	n	n	n	n
COC(=O)N1C(=O)[C@](c2ccc(Cl)cc2)(C(C)C)N1C(=O)OC	n	50.7	n	n	n	n
S=c1nc(C2COc3ccccc3O2)[nH][nH]1 (stereo not drawn)	n	n	n	n	n	n
C=CC(C)(O)CCCC(C)CCCC(C)CCCC(C)C (stereo not drawn)	n	160	n	x	x	n
S=c1[nH]c2ccc(Cc3ccc4[nH]c(=S)[nH]c4c3)cc2[nH]1	n	n	n	n	42	n
Cc1cccc(C)c1NC(=O)C1CCCN(CCCc2ccccc2)C1 (stereo not drawn)	n	n	n	x	x	n
CCc1ccc(/C=N/NC(=O)c2cc(-c3ccncc3)nc3ccccc23)s1	n	n	30	n	n	n
SMILES	NPR2 activator	Vif imaging	Glyco luc inh	XiGFP reactiv	CaV13 FRET inh	NPR1 activator
CSC1=NSC2=NC(=O)/C(=C/c3coc4ccc(O)cc4c3=O)C(=N)N12	n	n	n	n	126	n
Cn1c(=O)[nH]c(=O)c2c1nc(NN)n2CCOc1ccccc1	n	n	61	n	n	n
Cc1c(C(=O)NCc2cccc(C(F)(F)F)c2)sc(=O)n1Cc1ccc(C(=O)N(C)C)cc1	n	n	n	n	47	n
CCOc1cc(-c2c(C#N)c(N)nc3c2CCc2ccccc2-3)ccc1O	n	n	46	n	n	n
CCN1C(=O)c2ccc(-c3nc4ccccc4c(=O)o3)cc2C1=O	n	n	n	n	n	n
CCOc1ccccc1C1C(C#N)=C(N)Oc2cc(N)ccc21 (stereo not drawn)	n	n	n	x	n	n
CCOC(=O)COc1ccc(S(=O)(=O)Nc2ccc(C)cc2)cc1	n	n	n	x	n	n
COC(=O)c1ccc2nc(-c3ccc(OC)c(OC)c3)c(Cc3ccc(C)cc3)n2c1	n	x	n	n	n	n
O=C(CNC(=O)c1ccc(Br)o1)Nc1cccc(-c2cnc3ccccc3n2)c1	n	n	25.8	x	x	n
O=C(Nc1cccc(-c2cn3cccnc3n2)c1)c1ccco1	n	n	n	x	n	n
Cc1cc(C(=O)Nc2cccc3c2O[C@H](CN(C)C(=O)Nc2ccc(C(F)(F)F)cc2)[C@@H](C)CN([C@H](C)CO)C3=O)n(C)n1	x	x	x	n	x	x
CC(=O)NCC(=O)NC(C(=O)Nc1ccc2c(c1)OCCO2)c1ccc(C)cc1 (stereo not drawn)	n	n	n	x	x	n
CC(C)(C)OC(=O)N1CCC(c2c(C(=O)NCC3CCN(C4CCCC4)C3)cnn2-c2ccc(F)cc2)CC1 (stereo not drawn)	n	60.2	n	n	n	n
CCOC(=O)C1CCCN(Cc2ccc(OC)cc2OC)C1 (stereo not drawn)	n	55	n	x	n	n
O=C(O)c1ccc(/C=C/C(=O)c2ccc3c(c2)OCCCO3)cc1	n	n	n	n	n	n
CC(OC(=O)c1c[nH]c2ccccc12)C(=O)N1CCCC1 (stereo not drawn)	n	63.8	n	n	n	n
O=C(NCC1CCCCC1)[C@@H]1[C@@H](CO)[C@@H]2Cn3c(ccc(-c4cccnc4)c3=O)[C@H]1N2	x	x	x	n	x	x
CCN1[C@@H]2Cn3c(ccc(-c4ccccc4OC)c3=O)[C@H]1[C@@H](C(=O)N[C@@H](C)c1ccccc1)[C@@H]2CO	x	x	x	n	x	x
Cc1ccccc1-c1ccc([C@H]2[C@@H](CO)N3CCCCN(C(=O)CN4CCOCC4)C[C@H]23)cc1	x	x	x	n	x	x
O=C(NCc1ccccc1)c1cccc2c1C(=O)c1ccc(/C=C/c3ccccc3)cc1S2(=O)=O	n	n	n	18	n	n
C[C@H](CO)N1C[C@H](C)[C@@H](CN(C)S(C)(=O)=O)Oc2c(NC(=O)CCCN(C)C)cccc2C1=O	x	x	x	n	x	x
CNS(=O)(=O)c1cccc(C(=O)Nc2cccnc2)c1	n	51	n	x	n	n
C#CCOc1ccc(C2C(C#N)=C(N)Oc3cc(O)ccc32)cc1 (stereo not drawn)	n	n	n	n	+	n
O=C(O)C[C@@H]1CC[C@H](NC(=O)CCN2CCCCC2)[C@@H](CO)O1	x	x	x	n	x	x
COc1ccccc1-c1c(C)c(C)nc(N)c1C#N	n	n	n	x	n	n

Screening data deposited in PubChem by several laboratories.
